Measured values taken from ChEMBL document CHEMBL1123210, “Cycloheximide analogues as potential anticonvulsants” (J Med Chem, 1986).
Activity calls are given as the source filed them.

Assays:
Mus musculus [1] = test: Compound was tested for subcutaneous pentylenetetrazole seizure test in mice after administration intraperitoneally at 0.5 hr; IA is Inactive; assay type: functional, organism-based
Mus musculus [2] = test: (§1) Compound was tested for maximal electroshock seizure test in mice 4 hr after administration; IA is Inactive; assay type: functional, organism-based
Mus musculus [3] = test: (§2) Compound was tested for maximal electroshock seizure test in mice 0.5 hr after administration.; assay type: functional
Mus musculus [4] = test: Inhibition of subcutaneous pentylenetetrazole induced seizures in mice 4 hr following i.p. administration; Inactive.; assay type: functional, organism-based
Mus musculus [5] = organism: Mus musculus; test: Number of mice exhibiting toxicity out of four (4) mice was measured by using rotarod test.; assay type: organism-based; settings: in vivo
How it was run: (§3)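 Neurotoxicity was scored in the rotorod test in mice given doses up to 600 mg/kg. The value is the number of animals out of four showing toxicity. It was recorded for both the initial screen and the repeat pentylenetetrazol screen.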

Mus musculus [6] = test: as §2; assay type: functional; remark: listed apart in the source
How it was run: (§4)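 Mice, four per dose level, screened at 30, 100, 300 and 600 mg/kg and read at 0.5 h and 4 h after dosing. End point is prevention of tonic hindlimb extension after maximal electroshock. Activity is the lowest dose at which at least one of four animals is protected.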

Mus musculus [7] = test: (§5) Compound was tested for the lowest dose which protected half of the mice in pentylenetetrazole seizure test 0.5 hr after ip administration of the compound; assay type: functional
How it was run: (§6)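 Repeat pentylenetetrazol screen (85 mg/kg sc, clonic seizure end point) in four mice per dose, at 30, 100, 300 and 600 mg/kg, read at 0.5 h and 4 h. The value is the lowest dose at which at least half of the four animals were protected. A few cases were rescreened at 100, 250, 450 and 600 mg/kg or used only three animals.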

Mus musculus [8] = test: (§7) Compound was tested for subcutaneous pentylenetetrazole seizure test in mice after administration intraperitoneally at 0.5h.; assay type: functional
How it was run: (§8)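 Mice, four per dose level, screened at 30, 100, 300 and 600 mg/kg and read at 0.5 h and 4 h after dosing. End point is prevention of minimal threshold (clonic) seizures induced by pentylenetetrazol 85 mg/kg sc. Activity is the lowest dose at which at least one of four animals is protected.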

Mus musculus [9] = test: Number of mice exhibiting toxicity out of four (4) mice in repeated subcutaneous pentylenetetrazole seizure test was measured by using rotarod test; assay type: organism-based; settings: in vivo; how it was run: as §3
Mus musculus [10] = test: as §1; assay type: functional, organism-based; how it was run: as §4; remark: listed apart in the source
Mus musculus [11] = test: (§9) Compound was tested for the lowest dose which protected half of the mice in pentylenetetrazole seizure test 4 hr after ip administration of the compound; assay type: functional; how it was run: as §6
Mus musculus [12] = test: (§10) Compound was tested for subcutaneous pentylenetetrazole seizure test in mice after administration intraperitoneally at 4h.; assay type: functional; how it was run: as §8
Mus musculus [13] = test: Inhibition of maximal electroshock induced seizures in mice 4 hr after administration; Inactive.; assay type: functional, organism-based
Mus musculus [14] = test: Compound was tested for maximal electroshock seizure test in mice 0.5 hr after administration; IA is Inactive; assay type: functional, organism-based
Mus musculus [15] = test: as §5; assay type: functional; remark: listed apart in the source
How it was run: (§11)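 This was a repeat of the subcutaneous pentylenetetrazol screen in mice (85 mg/kg s.c.). Endpoint was prevention of clonic seizures, four animals per dose at 30, 100, 300 or 600 mg/kg. The value is the lowest dose at which at least half of the four animals were protected.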

Mus musculus [16] = test: as §7; assay type: functional; remark: listed apart in the source
Mus musculus [17] = test: Compound was tested for maximal electroshock seizure test in mice 0.5 hr after administration; IA is Inactivev; assay type: functional, organism-based
Mus musculus [18] = test: Compound was tested for maximal electroshock seizure test in mice 4 hr after administration.; assay type: functional
Mus musculus [19] = test: Compound was tested for the lowest dose which protected half of the mice in pentylenetetrazole seizure test 0.5 hr after ip administration of the compound; IA is Inactive; assay type: functional, organism-based; how it was run: as §11
Mus musculus [20] = test: as §10; assay type: functional; remark: listed apart in the source
Mus musculus [21] = test: Compound was tested for the lowest dose which protected half of the mice in pentylenetetrazole seizure test 4 hr after ip administration of the compound; IA is Inactive; assay type: functional, organism-based; how it was run: as §11
Mus musculus [22] = test: Compound was tested for subcutaneous pentylenetetrazole seizure test in mice after administration intraperitoneally at 4h.; IA is Inactive; assay type: functional, organism-based
Mus musculus [23] = test: as §9; assay type: functional; how it was run: as §11; remark: listed apart in the source

SMILES	scMet (Mus musculus [1])	scMet (Mus musculus [4])	Toxicity (Mus musculus [5])	Toxicity (Mus musculus [9])	MES (Mus musculus [13])	MES (Mus musculus [14])	scMet (Mus musculus [16])	scMet (Mus musculus [15])	other results
C[C@H]1CCCC([C@H](O)CC2CC(=O)N(C)C(=O)C2)[C@H]1O (stereo not given in full)	inactive	inactive	0						MES (Mus musculus [2]): inactive; MES (Mus musculus [3]): 600 mg/kg
C[C@@H]1CC([C@H](O)CC2CC(=O)NC(=O)C2)C(=O)[C@@H](C)C1 (stereo not given in full)			1	0 animals					MES (Mus musculus [6]): 600 mg/kg; scMet (Mus musculus [7]): 100 mg/kg; scMet (Mus musculus [8]): 100 mg/kg; MES (Mus musculus [10]): inactive; scMet (Mus musculus [11]): 300 mg/kg; scMet (Mus musculus [12]): 300 mg/kg
CC1CCCC(C(=O)CC2CC(=O)N(C)C(=O)C2)C1=O (stereo in doubt; 2g)					inactive				MES (Mus musculus [3]): 600 mg/kg
C[C@H]1CC([C@H](O)CC2CC(=O)N(Cc3ccccc3)C(=O)C2)[C@@H](O)[C@@H](C)C1 (stereo not given in full)	inactive	inactive			inactive	inactive			
C[C@@H]1CC(C2CC(CC(=O)NCc3ccccc3)CC(=O)O2)[C@@H](O)[C@@H](C)C1 (stereo not given in full)	inactive	inactive			inactive	inactive			
C[C@H]1CC[C@H](O)C([C@H](O)CC2CC(=O)N(C)C(=O)C2)C1 (stereo not given in full)	inactive	inactive	4		inactive				MES (Mus musculus [3]): 600 mg/kg
C[C@H]1CCCC(C(=O)CC2CC(=O)NC(=O)C2)C1=O (stereo not given in full)		inactive	0	0	inactive	inactive	300 mg/kg		MES (Mus musculus [15]): 100 mg/kg
C[C@@H]1CC(C(=O)CC2CC(=O)N(C)C(=O)C2)C(=O)[C@@H](C)C1 (stereo not given in full)		inactive	1	1			600 mg/kg	600 mg/kg	MES (Mus musculus [17]): inactive; MES (Mus musculus [18]): 600 mg/kg
O=C1CC(C[C@@H](O)C2CCCC[C@@H]2O)CC(=O)N1 (stereo not given in full)		inactive	0	0	inactive	inactive	100 mg/kg	600 mg/kg	
C[C@@H]1CCc2c(c(CC3CC(=O)NC(=O)C3)nn2-c2ccccc2)C1	inactive		0		inactive	inactive			MES (Mus musculus [19]): inactive; scMet (Mus musculus [20]): 30 mg/kg
C[C@H]1CC([C@H](O)CC2CC(=O)N(C)C(=O)C2)[C@@H](O)[C@@H](C)C1 (stereo not given in full)	inactive	inactive	0		inactive				MES (Mus musculus [3]): 600 mg/kg
CC(=O)O[C@H](CC1CC(=O)N(C)C(=O)C1)C1C[C@@H](C)C[C@H](C)C1=O (stereo not given in full)	inactive	inactive			inactive	inactive			
C[C@@H]1CCC(=O)C(C(=O)CC2CC(=O)NC2=O)C1 (stereo not given in full)		inactive	2	1	inactive		600 mg/kg	600 mg/kg	MES (Mus musculus [3]): 600 mg/kg
C[C@H]1CCC(=O)C(C(=O)CC2CC(=O)NC(=O)C2)C1 (stereo not given in full)	inactive	inactive			inactive	inactive			
C[C@H]1CC[C@H](O)C([C@H](O)CC2CC(=O)NC(=O)C2)C1 (stereo not given in full)			0	0	inactive	inactive	30 mg/kg	30 mg/kg	scMet (Mus musculus [20]): 600 mg/kg; MES (Mus musculus [21]): inactive
CN1C(=O)CC(CC(=O)C2CCCCC2=O)CC1=O (stereo in doubt; 2e)	inactive	inactive			inactive	inactive			
C[C@H]1CCC(=O)C(C(=O)CC2CC(=O)N(C)C(=O)C2)C1 (stereo not given in full)	inactive	inactive			inactive	inactive			
C[C@H]1CC(C(=O)CC2CC(=O)NC(=O)C2)C(=O)[C@@H](C)C1 (stereo not given in full)	inactive	inactive			inactive	inactive			
O=C1CC(CC(=O)C2CCCCC2=O)C(=O)N1 (stereo not given)			0	0	inactive	inactive	600 mg/kg	600 mg/kg	scMet (Mus musculus [22]): inactive
O=C1CC(CC(=O)C2CCCCC2=O)CC(=O)N1 (stereo not given)		inactive	0		inactive	inactive	600 mg/kg	600 mg/kg	
C[C@H]1CC([C@H](O)CC2CC(=O)NC(=O)C2)[C@@H](O)[C@@H](C)C1 (stereo not given in full)			1	0	inactive	inactive	100 mg/kg	100 mg/kg	scMet (Mus musculus [23]): 600 mg/kg; scMet (Mus musculus [20]): 600 mg/kg
CN1C(=O)CC(C[C@@H](O)C2CCCC[C@@H]2O)CC1=O (stereo not given in full)	inactive	inactive			inactive	inactive			
